Measurements gathered from unrelated publications.
pEC50, pIC50: −log10 of the molar value. In brackets after ≈: the same amount, converted by molar mass.

SMILES | organism | test | test system | setting | endpoint | result
CS(=O)(=O)Nc1cccc(-n2c(/C=C/c3ccc(F)cc3)nc3ccccc3c2=O)c1 | Enterococcus faecium | microbial growth, broth dilution | NCTC7171 |  | MIC | > 128 µg/mL
COc1cccc(-n2ncc3c(N/N=C/c4ccc(C(=O)NCCN(C)C)cc4)ncnc32)c1 | Trypanosoma brucei | parasite growth |  |  | pEC50 | 6.60
Cl.NCCc1ccc(Oc2ccc(-c3noc(-c4ccc(O)cc4)n3)cc2)cc1 | Enterococcus faecium | microbial growth, broth dilution |  | 24 h | MIC | 4 µg/mL
O=C(O)c1cn(C2CC2)c2cc(N3CCNCC3)c(F)cc2c1=O | Mycobacterium intracellulare | microbial growth, resazurin | ATCC23068 |  | IC50 | 0.48 µg/mL
Cc1ccc2c(-c3ccnc(Nc4ccccc4)n3)c(-c3ccc(F)cc3)nn2n1 | Plasmodium berghei | parasite growth, luciferase | human | liver stage | pIC50 | 5.26
COC(=O)Cc1ccc(/C=C/c2nc3ccccc3c(=O)n2-c2cccc(C(=O)O)c2)cc1 | Enterococcus faecium | microbial growth, broth dilution | NCTC7171 |  | MIC | > 128 µg/mL
CC1=C(C(=O)Nc2ccc3[nH]ncc3c2)C(c2ccc(F)cc2)NC(c2ccc(C(F)(F)F)nc2)=N1 (stereo not shown) | Trypanosoma brucei | parasite growth |  |  | pEC50 | 5.30
COc1cc2ncn(-c3cc(O[C@H](C)c4ccccc4Cl)c(C(N)=O)s3)c2cc1OC | Plasmodium berghei | parasite growth, luciferase | human | liver stage | pIC50 | 5.15
Cl.NCCc1ccccc1Oc1ccc(-c2noc(-c3ccc(O)cc3)n2)cc1 | Enterococcus faecium | microbial growth, broth dilution |  | 24 h | MIC | 8 µg/mL
O=S(=O)(CCOCc1ccc(-c2ccc3ncnc(Nc4ccc(OCc5cccc(F)c5)c(Cl)c4)c3c2)o1)c1ccccc1 | Trypanosoma brucei | parasite growth |  |  | pEC50 | 5.80
CC(=O)Nc1cccc(-n2c(/C=C/c3ccc(F)cc3)nc3ccccc3c2=O)c1 | Enterococcus faecium | microbial growth, broth dilution | NCTC7171 |  | MIC | > 128 µg/mL
COc1cc2c(cc1Nc1nc(Nc3cccc(F)c3C(N)=O)c3cc[nH]c3n1)N(C(=O)CN1CCN(C(C)C)CC1)CC2 | Trypanosoma brucei | parasite growth |  |  | pEC50 | 6.70
CC(=O)Nc1ccc(-c2nc(-c3ccc(Oc4ccccc4)cc3)no2)cc1 | Enterococcus faecium | microbial growth, broth dilution |  | 24 h | MIC | > 32 µg/mL
C[C@@H]1[C@H](O)[C@@H](C)/C=C/C=C/C=C/C=C/C=C/C=C/C=C/[C@H](O[C@@H]2O[C@H](C)[C@@H](O)[C@H](N)[C@@H]2O)C[C@@H]2O[C@](O)(C[C@@H](O)C[C@@H](O)[C@H](O)CC[C@@H](O)C[C@@H](O)CC(=O)O[C@H]1C)C[C@H](O)[C@H]2C(=O)O | Candida albicans | microbial killing | ATCC90028 |  | MFC | 1.35 µM (≈ 1.25 µg/mL)
N#Cc1ccc(/C=C/c2nc3ccccc3c(=O)n2-c2cccc(C(=O)NCc3cccnc3)c2)cc1 | Enterococcus faecium | microbial growth, broth dilution | NCTC7171 |  | MIC | > 128 µg/mL
COc1cc(Nc2ncc3c(C)nc(-c4cccc(C(F)(F)F)c4)n3n2)cc(OC)c1OC | Trypanosoma brucei | parasite growth |  |  | pEC50 | 6.80
CCCCCCCCCCCCCC(O)CC(O)CO (stereo not shown) | Candida albicans | microbial growth, broth dilution | ATCC90028 |  | IC50 | > 200 µg/mL
COc1cc(/C=N/Nc2ncnc3c2cnn3C(C)C)ccc1O | Trypanosoma brucei | parasite growth |  |  | pEC50 | 6.00
O=C(O)c1cn(C2CC2)c2cc(N3CCNCC3)c(F)cc2c1=O | Mycobacterium intracellulare | microbial growth | ATCC23068 |  | IC50 | 0.3 µg/mL
